The record followed here is PubChem BioAssay.

A short description of assay [1]: inhibitors of TNFa-induced NFkB p65 translocation, primary screen, imaging, HUVEC, MLSMR starter and 10KST1 sets (AID 438;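 active = inhibition above 20% together with a positive visual image hit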;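 note: compound added about 3h40 before a 20 min TNFalpha stimulation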;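 for inhibition: signal is the nuclear over cytoplasmic p65 intensity ratio per well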). The settings on record: HUVEC TNFa-induced p65 nuclear translocation; cell count: measured here: nuclei count (cytotoxicity indicator), at 2.08 µM; inhibition: at 2 µM, stronger effect = higher value, 0% TNFa-plus-vehicle, 100% no-TNFa wells.
Assay [2] is described as follows: reduction of polyQ htt aggregates in cells – imaging, exon1htt(103Q)mCFP cells, high-content imaging, primary screen (AID 483;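 active = visual image review flags a hit and inhibition of aggregation exceeds 20%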;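 note: compound exposure lasted 3 days before fixation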;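 for nuclei count: percent of the per-plate median nuclei count of sample wells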). The settings on record: exon1htt(103Q)mCFP cell line, aggregate imaging, at 2 µM; inhibition of aggregation: stronger effect = higher value; nuclei count: measured here: cell count, toxicity.
Assay [3] in a line: endothelial E-selectin expression blockers – imaging, HUVEC, immunofluorescence, MLSMR starter and 10KST1 sets, primary screen (AID 487;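 active = visually confirmed hit in the image check and inhibition above 20%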;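 for inhibition: signal is fraction of cell area covered by stained E-selectin grains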;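 for nuclei count: 100% = median nuclei count of all wells on the same plate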). The note with it: HUVEC TNFalpha-induced E-selectin immunofluorescence imaging, at 2 µM; inhibition: stronger effect = higher value; nuclei count: measured here: cell number, toxicity.
The target of assay [4] is Voltage-gated potassium channel subunit beta-2 (Rattus norvegicus) (UniProt P62483). Description: inhibitors of rat Kvbeta2 reductase activity – biochemical, NADPH fluorescence, primary screen (AID 622).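 Note: slope of raw intensity against log time taken from 70 to 1610 s.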 The note with it: recombinant KvBeta, 4-cyanobenzaldehyde reduction, at 10 µM, stronger effect = higher value.
Chain of Voltage-gated potassium channel subunit beta-2 (Rattus norvegicus) (P62483 whole entry, looked up): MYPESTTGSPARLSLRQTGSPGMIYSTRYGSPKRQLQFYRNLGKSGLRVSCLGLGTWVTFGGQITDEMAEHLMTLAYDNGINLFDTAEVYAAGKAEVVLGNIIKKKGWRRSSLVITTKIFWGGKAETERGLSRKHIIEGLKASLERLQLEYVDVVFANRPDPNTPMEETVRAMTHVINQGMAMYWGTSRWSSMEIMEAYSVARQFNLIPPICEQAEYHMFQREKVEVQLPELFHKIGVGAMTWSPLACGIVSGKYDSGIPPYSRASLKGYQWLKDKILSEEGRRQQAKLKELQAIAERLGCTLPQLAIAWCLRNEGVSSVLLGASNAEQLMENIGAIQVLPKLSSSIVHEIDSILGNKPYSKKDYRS
The target is the same in assay [5]. Description: enhancers of rat Kvbeta2 NADPH turnover – biochemical, NADPH fluorescence, primary screen (AID 623;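 active = NADPH fluorescence slope more negative than the mean of all samples by about 3 SD, 99.7% confidence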;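 note: fluorescence intensity change per second fitted from 20 to 320 s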). The settings on record: Recombinant KvBeta, NADPH fluorescence decrease slope, 10 min; at 10 µM; stronger effect = lower value.
In assay [6] the target is Muscarinic acetylcholine receptor M4 (Homo sapiens) (UniProt P08173). Description: M4-linked GIRK flux change, two-sided – cell-based, HEK293 M4/GIRK, thallium flux, BTC-AM, M4 allosteric agonist project, primary screen (AID 625;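 active = fluorescence slope after compound addition differing from the mean of all tested samples at 99.7% confidence, mostly higher but some lower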;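 note: thallium influx through GIRK channels coupled to M4 in HEK293 cells with BTC-AM dye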). The note with it: at 10 µM, actives lie on both sides. In outline:
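Material: M4/GIRK1/GIRK2 stable HEK293 cell line. Medium: pH 7.3 thallium assay buffer. Dosing: single compound concentration, 10 µM final. Schedule: 1 h dye loading, 2 min kinetic read. Measured by: kinetic fluorescence with BTC-AM dye. Read-out: post-addition slope, 15–24 s, of baseline-normalized fluorescence. Benchmarks: carbachol and DMSO controls.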

Assay [7] is described as follows: blockers of RIG-like receptor reporter activation – cell-based, Sendai virus stimulus, luciferase, 10K MLSCN set, TLR/RLR signaling modifier project, primary screen (AID 602276;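 active = inhibition at or above 50% at 10 µM; inactive = inhibition below 50%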;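 note: firefly luciferase from ISG56 promoter only with Renilla not read in this screen; 0% = Sendai virus plus DMSO and 100% = medium plus DMSO without virus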). The note with it: HEK293 RL24 IRF3 luciferase reporter, at 10 µM, stronger effect = higher value.
Assay [8] in a line: TLR3 IRF3 reporter activation blockers – cell-based, poly I:C stimulus, luciferase, 10K MLSCN set, primary screen (AID 602277;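 active = inhibition of the reporter signal at or above 50%; inactive = inhibition below 50%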). The settings on record: HEK293-TLR3 RL24 IRF3 luciferase reporter, at 10 µM, stronger effect = higher value. Background: A reporter such as luciferase makes a cellular process visible.

Molecules are shown by their SMILES. The source made the active and inactive calls.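 Rule for the calls, unless noted: active = fluorescence slope higher than the sample average by over 3 SD (cut at about -0.22 in these data, passing the limit was not always enough); inactive = the rest.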

Chain of Muscarinic acetylcholine receptor M4 (Homo sapiens) (P08173 whole entry, looked up): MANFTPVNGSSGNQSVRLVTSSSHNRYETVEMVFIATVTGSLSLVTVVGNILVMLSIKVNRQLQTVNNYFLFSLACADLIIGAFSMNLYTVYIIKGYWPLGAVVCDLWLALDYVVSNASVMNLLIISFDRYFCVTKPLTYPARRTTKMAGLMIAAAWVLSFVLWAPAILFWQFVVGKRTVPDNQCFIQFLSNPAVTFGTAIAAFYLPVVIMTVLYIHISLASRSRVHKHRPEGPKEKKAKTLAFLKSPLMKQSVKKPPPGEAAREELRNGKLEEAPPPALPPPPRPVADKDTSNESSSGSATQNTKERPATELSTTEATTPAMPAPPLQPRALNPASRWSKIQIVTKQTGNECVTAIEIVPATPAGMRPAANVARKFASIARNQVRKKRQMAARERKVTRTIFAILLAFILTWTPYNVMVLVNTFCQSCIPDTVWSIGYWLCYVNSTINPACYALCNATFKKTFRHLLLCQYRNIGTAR

As to `COc1cc(OC)cc(C(=O)NCc2n[nH]c(=S)n2-c2ccccc2OC)c1`, the cell count in assay [1] was 385. Also, the inhibition (as a rule, the change of the read-out against control, counted positive when it falls) in assay [1] was 0% (inactive); in assay [3], -29.2% (inactive); in assay [7], 7.57% (inactive); in assay [8], 6.78% (inactive). Further, the inhibition of aggregation in assay [2] was -6.2% (inactive). For the same compound, the figures for the nuclei count in assay [2] and in assay [3] were 112% and 83%, respectively. The results for the fluorescence slope in assay [4] and in assay [6] were -0.329 (inactive) and 0.00633 (inactive), respectively. Also, the NADPH fluorescence slope in assay [5] is -6.5e-05 (inactive).
`CCCN1CCN(CCCNC(=O)Cn2nc(-c3ccc(Cl)cc3)ccc2=O)CC1`: the cell count in assay [1] was 514. For the same compound, the inhibition in assay [1] is 13.6% (inactive); in assay [3], -205% (inactive); in assay [7] it was 9.94% (inactive); in assay [8] it was 11.9% (inactive). For the same compound, the inhibition of aggregation in assay [2] was 0.1% (inactive). The nuclei count in assay [2] was 106%; in assay [3], 131%. Besides, the values for the fluorescence slope in assay [4] and in assay [6] were -0.552 (inactive) and 0.00614 (inactive), respectively. The NADPH fluorescence slope in assay [5] was -8.1e-05 (inactive).
As for `CCN(CC)c1ccc(NC(=O)c2cncc(Br)c2)cc1`, in assay [1], the cell count is 218. In addition, the inhibition in assay [1] is 0.6% (inactive); in assay [3] it was -31.6% (inactive); in assay [7], -32.8% (inactive); in assay [8] it was -129% (inactive). Moreover, in assay [2], the inhibition of aggregation is 28% (inactive). The figures for the nuclei count in assay [2] and in assay [3] were 86.8% and 104%, respectively. Moreover, the results for the fluorescence slope in assay [4] and in assay [6] were -0.59 (inactive) and 0.00416 (inactive), respectively. Moreover, the NADPH fluorescence slope in assay [5] was -6e-05 (inactive).
As to `CCOc1ccccc1C(=O)NCCC(=O)O`, the cell count in assay [1] worked out at 326. In addition, the inhibition in assay [1] was -5.1% (inactive); in assay [3], 16% (inactive); in assay [7] it was -1.19% (inactive); in assay [8], -5.47% (inactive). In assay [2], the inhibition of aggregation was -42.8% (inactive). Moreover, the results for the nuclei count in assay [2] and in assay [3] were 91.6% and 118%, respectively. Besides, the fluorescence slope was -0.505 (inactive) in assay [4] and 0.00473 (inactive) in assay [6]. For the same compound, the NADPH fluorescence slope in assay [5] was -0.00026 (inactive).
As for `COc1ccccc1N1CCN(C(=O)C2CC=CCC2C(=O)O)CC1` (centres undefined), the cell count in assay [1] is 444. For the same compound, the inhibition in assay [1] was -1.8% (inactive); in assay [3], 24.2% (inactive); in assay [7], 18.1% (inactive); in assay [8] it was 16.3% (inactive). Also, the inhibition of aggregation in assay [2] is -7.5% (inactive). The nuclei count in assay [2] was determined as 87.8%; in assay [3] it was 44.5%. Moreover, the fluorescence slope in assay [4] is -0.454 (inactive); in assay [6], 0.00504 (inactive). In addition, the NADPH fluorescence slope in assay [5] was -1.2e-05 (inactive).
Consider `CCOC(=O)c1ccccc1NC(=O)Cn1cnc2c(cnn2-c2ccc(OC)cc2)c1=O`, for which, in assay [1], the cell count amounted to 705. The inhibition in assay [1] was -25.5% (inactive); in assay [3], -0.4% (inactive); in assay [7] it was 10.8% (inactive); in assay [8], 22.8% (inactive). In addition, the inhibition of aggregation in assay [2] is -6.3% (inactive). For the same compound, the values for the nuclei count in assay [2] and in assay [3] were 108% and 101%, respectively. Further, the fluorescence slope was -0.237 (inactive) in assay [4] and 0.0067 (inactive) in assay [6]. In addition, the NADPH fluorescence slope in assay [5] is -4.6e-06 (inactive).
`C=CCn1c(Cc2csc(N)n2)nnc1SCC(=O)OCC`: in assay [1], the cell count turned out to be 313. Further, the inhibition in assay [1] is -3.5% (inactive); in assay [3], 25.2% (inactive); in assay [7], 4.87% (inactive); in assay [8], 10% (inactive). Further, in assay [2], the inhibition of aggregation was 18.2% (inactive). In addition, the nuclei count turned out to be 86.3% in assay [2] and 77.4% in assay [3]. For the same compound, the fluorescence slope is -0.48 (inactive) in assay [4] and 0.00546 (inactive) in assay [6]. The NADPH fluorescence slope in assay [5] was -2.5e-05 (inactive).
For the compound `O=C1CC(N2CCOCC2)C(=O)N1c1ccc2c(c1)OCO2` (centres undefined), the cell count in assay [1] was determined as 459. Also, the inhibition was 7.5% (inactive) in assay [1], -175% (inactive) in assay [3], 4.21% (inactive) in assay [7] and 10.1% (inactive) in assay [8]. Also, in assay [2], the inhibition of aggregation was -9.9% (inactive). Further, the nuclei count was 105% in assay [2] and 120% in assay [3]. In addition, the fluorescence slope is -0.574 (inactive) in assay [4] and 0.00505 (inactive) in assay [6]. The NADPH fluorescence slope in assay [5] was -3.1e-05 (inactive).
Turning to `C/C(N)=C(/C#N)C(=O)COC(=O)COc1ccc(Cl)cc1`, in assay [1], the cell count came to 500. The inhibition in assay [1] was 4.3% (inactive); in assay [3], -5.5% (inactive); in assay [7] it was 18.1% (inactive); in assay [8] it was 23.1% (inactive). Besides, the inhibition of aggregation in assay [2] was 11.4% (inactive). For the same compound, the nuclei count in assay [2] was determined as 97.4%; in assay [3], 105%. The fluorescence slope is -0.414 (inactive) in assay [4] and 0.00641 (inactive) in assay [6]. The NADPH fluorescence slope in assay [5] was 9.1e-05 (inactive).
As for `CCOc1ccc2nc(SCC#N)c(C#N)cc2c1`, the cell count in assay [1] is 430. Also, the inhibition in assay [1] was 3.1% (inactive); in assay [3] it was 9.9% (inactive); in assay [7], -56.3% (inactive); in assay [8] it was -93.9% (inactive). Moreover, the inhibition of aggregation in assay [2] was -3.9% (inactive). Further, the nuclei count is 14.5% in assay [2] and 114% in assay [3]. Moreover, the fluorescence slope was -0.561 (inactive) in assay [4] and 0.00501 (inactive) in assay [6]. For the same compound, in assay [5], the NADPH fluorescence slope was -1.4e-05 (inactive).
Take `Cc1nc2cc(CO)ccc2n1C`: in assay [1], the cell count is 425. The inhibition in assay [1] is 4.7% (inactive); in assay [3], -12.6% (inactive); in assay [7] it was 2.69% (inactive); in assay [8] it was 14.4% (inactive). In assay [2], the inhibition of aggregation is 1% (inactive). Further, the nuclei count in assay [2] stood at 92.7%; in assay [3], 108%. Moreover, the fluorescence slope in assay [4] was -0.589 (inactive); in assay [6] it was 0.00622 (inactive). Also, the NADPH fluorescence slope in assay [5] is -3.5e-05 (inactive).
Turning to `CC(C)(C)n1ncc2c(=O)n(CC(=O)NCc3ccco3)cnc21`, the cell count in assay [1] came out at 421. The inhibition in assay [1] was 4.8% (inactive); in assay [3], 4.2% (inactive); in assay [7], -35.6% (inactive); in assay [8], -92% (inactive). Besides, the inhibition of aggregation in assay [2] was -12.5% (inactive). For the same compound, the figures for the nuclei count in assay [2] and in assay [3] were 104% and 112%, respectively. Moreover, the fluorescence slope in assay [4] is -0.574 (inactive); in assay [6] it was 0.00566 (inactive). For the same compound, in assay [5], the NADPH fluorescence slope was 3.5e-06 (inactive).
Take `CC(C)(C)C(=O)Cn1c(=N)n(Cc2ccccc2)c2ccccc21`: the cell count in assay [1] is 394. For the same compound, the inhibition in assay [1] is 6.1% (inactive); in assay [3] it was 20.9% (inactive); in assay [7], 20% (inactive); in assay [8] it was 17.2% (inactive). Moreover, the inhibition of aggregation in assay [2] is 8.9% (inactive). For the same compound, the nuclei count in assay [2] is 99.1%; in assay [3], 96%. Also, the fluorescence slope was -0.409 (inactive) in assay [4] and 0.00407 (inactive) in assay [6]. Further, the NADPH fluorescence slope in assay [5] is 4.3e-05 (inactive).
With `CN(C)C(CNc1nnnn1-c1ccccc1)c1ccco1` (centres undefined), in assay [1], the cell count is 632. For the same compound, the inhibition in assay [1] was -7.3% (inactive); in assay [3], -23.9% (inactive); in assay [7], 8.59% (inactive); in assay [8] it was 19.2% (inactive). The inhibition of aggregation in assay [2] is -11.4% (inactive). The nuclei count in assay [2] is 96%; in assay [3], 116%. The fluorescence slope in assay [4] was -0.584 (inactive); in assay [6], 0.00677 (inactive). In addition, the NADPH fluorescence slope in assay [5] was 4.2e-06 (inactive).
